{"source": "ChEMBL document CHEMBL3785003", "about": "“Di- and Triterpenoids from the Leaves of Casearia balansae and Neurite Outgrowth Promoting Effects of PC12 Cells” (J Nat Prod, 2016)", "note": "Calls of active or inactive are those of the source. The rule behind the calls is not given here.", "data": [{"test_system": "PC-12", "assay": "(§1) Induction of NGF-mediated neutrite outgrowth of rat PC12 cells after 96 hrs by phase contrast microscopic analysis", "format": "functional, cell-based", "conditions": "not given", "how_it_was_run": "(§2)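 PC12 cells grown at 37 °C in DMEM with 5% heat-inactivated FBS and 5% horse serum, dissociated with 1 mM EGTA in PBS, seeded on poly-L-lysine (3 × 10^4 cells/well). After 24 h, switched to 1% FBS/1% HS medium with NGF 20 ng/mL plus test concentrations. Scored as % neurite-bearing cells; EC50 by regression; triplicate.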", "values": [{"smiles": "CC(C)=CCC(=O)[C@](C)(O)[C@H]1CC[C@@]2(C)[C@@H]3CC=C4[C@@H](C[C@H](O)C(=O)C4(C)C)[C@]3(C)C(=O)C[C@]12C", "Activity": "inactive"}]}, {"test_system": "PC-12", "assay": "as §1", "format": "functional, cell-based", "conditions": "PC-12, 96 h", "how_it_was_run": "as §2", "units": {"EC50": "µM"}, "values": [{"smiles": "C=CC(=C)CC[C@]1(C)[C@H](C)C[C@H](OC)[C@@]23C(=C[C@H](O)C[C@@H]12)[C@@H](OC)O[C@@H]3OC(C)=O", "EC50": 2.9}, {"smiles": "CC(C)=CCC[C@](C)(O)[C@H]1CC[C@@]2(C)[C@@H]3CC=C4[C@@H](CCC(=O)C4(C)C)[C@]3(C)C(=O)C[C@]12C", "EC50": "> 50"}, {"smiles": "CC(C)(O)/C=C/C(=O)[C@](C)(O)[C@H]1CC[C@@]2(C)[C@@H]3CC=C4[C@@H](C[C@H](O)C(=O)C4(C)C)[C@]3(C)C(=O)C[C@]12C", "EC50": "> 50"}, {"smiles": "C=CC(=C)CC[C@]1(C)[C@H](C)C[C@H](OC)[C@@]23C(=C[C@@H](OC(C)=O)C[C@@H]12)[C@@H](OC(=O)CCC)O[C@@H]3OC(C)=O", "EC50": 5.2}, {"smiles": "CC(C)=CCC[C@](C)(O)[C@H]1CC[C@@]2(C)[C@@H]3CC=C4[C@@H](C[C@H](O)C(=O)C4(C)C)[C@]3(C)C(=O)C[C@]12C", "EC50": 10}, {"smiles": "CC(=O)[C@H]1CC[C@@]2(C)[C@@H]3CC=C4[C@@H](C[C@H](O)C(=O)C4(C)C)[C@]3(C)C(=O)C[C@]12C", "EC50": "> 50"}, {"smiles": "C=CC(=C)CC[C@]1(C)[C@H](C)C[C@H](OC)[C@@]23C(=C[C@@H](O)C[C@@H]12)[C@@H](OC)O[C@H]3OC", "EC50": 5.4}, {"smiles": "C=C(C)[C@@H](C)C[C@@H](O)[C@@H](C)[C@H]1CC[C@@]2(C)[C@@H]3CCC4=C(C[C@]35O[C@@H]5C[C@]12C)C(=O)C[C@H](O)C4(C)C", "EC50": "> 50"}, {"smiles": "C=CC(=C)CC[C@]1(C)[C@H](C)C[C@H](OC)[C@@]23C(=C[C@@H](O)C[C@@H]12)[C@@H](OC)O[C@H]3OC(C)=O", "EC50": 8.3}]}, {"test_system": "PC-12", "assay": "Induction of neutrite outgrowth of rat PC12 cells after 96 hrs in absence of NGF by phase contrast microscopic analysis", "format": "functional, cell-based", "conditions": "not given", "how_it_was_run": "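Poly-L-lysine-seeded PC12 cells (3 × 10^4 cells/well) in 1% FBS/1% horse serum test medium with graded compound concentrations for 96 h. Neurites at least one cell-body diameter counted as neurite-bearing under phase contrast. At least 100 cells per field, three fields per well, six wells per sample. Result expressed as percentage of total cells.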", "values": [{"smiles": "CC(C)=CCC(=O)[C@](C)(O)[C@H]1CC[C@@]2(C)[C@@H]3CC=C4[C@@H](C[C@H](O)C(=O)C4(C)C)[C@]3(C)C(=O)C[C@]12C", "Activity": "inactive"}]}]}
